# Assay results reported in ChEMBL document CHEMBL2163208, “Diphenylpyridylethanamine (DPPE) derivatives as cholesteryl ester transfer protein (CETP) inhibitors” (J Med Chem, 2012).
# How the values were obtained:
# [1] = Metabolic stability in mouse liver microsomes assessed as compound remaining at 3 uM after 10 mins; assay type: ADME, Microsome; conditions: read-out: Stability
# How it was run: (§1)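 Mouse liver microsomes (1 mg/mL protein) incubated with compound at 3 μM for 10 min; remaining compound quantified by UV absorbance, expressed as % remaining or rate per mg protein.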
# [2] = Drug metabolism in mouse liver microsomes assessed as per mg of protein at 3 uM after 10 mins; assay type: ADME, Microsome; how it was run: as §1
# [3] = AUC (0 to 8 hrs) in transgenic mouse expressing human CETP and apoB-100 at 30 mg/kg, po; assay type: ADME, organism-based; design: time < 8 hr, dose 30 mg/kg, route oral; conditions: plasma
# Mus musculus [4] = species: Mus musculus; test: Inhibition of [3H]cholesteryl ester transfer from HDL to LDL in human CETP expressed transgenic mouse plasma coexpressing apoB-100
# Mus musculus [5] = test: [3H]cholesteryl ester transfer activity from HDL to LDL in human CETP expressed transgenic mouse plasma coexpressing apoB-100 at 30 mg/kg, po measured at 2 hrs relative to predose condition
# Mus musculus [6] = test: Residual CETP-mediated [3H]cholesteryl ester transfer from HDL to LDL in human CETP expressed transgenic mouse coexpressing apoB-100 at 30 mg/kg, po measured at 8 hrs relative to predose condition
# Mus musculus [7] = test: Residual CETP-mediated [3H]cholesteryl ester transfer from HDL to LDL in human CETP expressed transgenic mouse coexpressing apoB-100 at 30 mg/kg, po measured at 4 hrs relative to predose condition
# [8] = target: T1, Cholesteryl ester transfer protein (Homo sapiens, UniProt P11597); test: Inhibition of human recombinant CETP-mediated [3H]cholesteryl ester transfer from HDL to biotinylated LDL by scintillation proximity assay
# T1 sequence (P11597 whole entry): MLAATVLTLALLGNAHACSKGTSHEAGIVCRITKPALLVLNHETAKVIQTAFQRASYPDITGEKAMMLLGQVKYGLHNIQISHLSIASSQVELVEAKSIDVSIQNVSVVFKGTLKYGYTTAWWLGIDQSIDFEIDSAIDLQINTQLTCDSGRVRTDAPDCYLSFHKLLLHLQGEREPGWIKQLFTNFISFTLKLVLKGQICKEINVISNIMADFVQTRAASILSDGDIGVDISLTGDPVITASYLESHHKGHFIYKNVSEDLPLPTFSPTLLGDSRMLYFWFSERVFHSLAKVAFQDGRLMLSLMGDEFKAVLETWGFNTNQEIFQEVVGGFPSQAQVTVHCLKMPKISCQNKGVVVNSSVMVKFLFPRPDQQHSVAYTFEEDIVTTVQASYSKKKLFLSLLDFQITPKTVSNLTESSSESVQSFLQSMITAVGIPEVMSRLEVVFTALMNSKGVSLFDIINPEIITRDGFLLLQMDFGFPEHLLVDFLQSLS
# [9] = target: T1, Cholesteryl ester transfer protein; test: Inhibition of CETP-mediated [3H]cholesteryl ester transfer activity in human plasma after 2.5 hrs by scintillation counter
# [10] = Half life in telemeterized rat up to 60 mg/kg, po; assay type: ADME, organism-based; design: dose 60 mg/kg, route oral; conditions: in vivo
# Rattus norvegicus [11] = test: Toxicity in telemeterized rat assessed as change in heart rate up to 60 mg/kg, po; assay type: organism-based; design: dose 60 mg/kg, route oral; conditions: in vivo
# [12] = Cmax in telemeterized rat up to 60 mg/kg, po; assay type: ADME, organism-based; design: dose 60 mg/kg, route oral; conditions: in vivo
# Rattus norvegicus [13] = test: Toxicity in telemeterized rat assessed as change in mean arterial blood pressure up to 60 mg/kg, po; assay type: organism-based; design: dose 60 mg/kg, route oral; conditions: in vivo
# Syrian golden hamster = test: Inhibition of CETP in moderately fat-fed golden Syrian hamster assessed as increase in HDL-cholesterol level at 30 mg/kg, po qd administered for 3 days measured at 2 hrs post last dose relative to predose condition; assay type: functional, Mesocricetus auratus; design: scale not given: the % may be the effect or the level left
# How it was run: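 Male Golden Syrian hamsters, 12 weeks old, fed moderate-fat diet (2.5% coconut oil, 0.25% cholesterol) for 2 weeks. Predose retro-orbital bleed; 30 mg/kg po q.d. for 3 days in ethanol/Cremophor/water 1:1:8. Blood 2 h postdose on day 3; HDL-C measured by automated lipid analyzer versus predose; percent increase as mean ± SEM, N = 6.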
# [14] = Plasma concentration in moderately fat-fed golden Syrian hamster at 30 mg/kg, po qd administered for 3 days measured at 2 hrs post last dose; assay type: ADME, organism-based, Mesocricetus auratus; design: dose 30 mg/kg, route oral
# How it was run: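 Moderately fat-fed male Golden Syrian hamsters dosed 30 mg/kg po once daily; plasma exposure sampled 2 h after dosing on day 3.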
IC50 [8] [µM],IC50 [9] [µM],SMILES,also measured
> 96,,O=C(NC1CCCC1)N[C@@](Cc1ncn[nH]1)(c1cc(F)cc(C(F)(F)F)c1)c1ccc(Cl)cn1,
2.4,,COC(=O)C[C@](NC(=O)NC1CCCC1)(c1cc(F)cc(C(F)(F)F)c1)c1ccc(Cl)cn1,
0.023,3.4,Cc1ccc(C[C@](NC(=O)NC2CCCC2)(c2cc(F)cc(C(F)(F)F)c2)c2ccc(Cl)cn2)cc1,
0.016,6.4,O=C(NC1CCCC1)N[C@@](Cc1ccccc1F)(c1cc(F)cc(C(F)(F)F)c1)c1ccc(Cl)cn1,
44,> 97,CC(C)(C)CC(=O)O[C@](Cc1ccccc1)(c1cccc(C(F)(F)F)c1)c1ccccn1,
27,,CC(C)(C)CC(=O)NC(Cc1ccccc1)(c1cccc(C(F)(F)F)c1)c1ccccn1 (stereo not given),
0.015,3.4,COc1ccc([C@@](Cc2ccccc2)(NC(=O)NC2CCCC2)c2cc(F)cc(C(F)(F)F)c2)cn1,
1.1,28,CC(C)(C)CC(=O)OC(Cc1ccccc1)(c1cccc(OC(F)(F)C(F)F)c1)c1ccccn1 (racemic),
0.24,6.9,O=C(NC1CCCC1)NC(Cc1ccccc1)(c1cccc(C(F)(F)F)c1)c1ccc(F)cn1 (racemic),

# Further lines, the compound ahead of its results:
SMILES,IC50 [8] [µM],IC50 [9] [µM],also measured
O=C(NC1CCCC1)N[C@@](Cc1ccccc1)(c1cc(F)cc(OC(F)(F)C(F)F)c1)c1ccc(Cl)cn1,,,"remaining at 10 min, 3 µM [1]: 10%; Drug metabolism [2]: 0.27 nmol/min/mg; AUC(0-t) at 8 h [3]: 9.7 µM·h; IC50 (Mus musculus [4]): 0.94 µM; activity in vivo at 30 mg/kg (Mus musculus [5]): 48%; CETP activity in vivo at 30 mg/kg (Mus musculus [6]): 65%; CETP activity in vivo at 30 mg/kg (Mus musculus [7]): 58%"
O=C(NC1CCCC1)N[C@@](Cc1ccccn1)(c1cc(F)cc(C(F)(F)F)c1)c1ccc(Cl)cn1,27,,
Cc1csc(C[C@](NC(=O)NC2CCCC2)(c2cc(F)cc(C(F)(F)F)c2)c2ccc(Cl)cn2)n1,1.1,24,
Cc1nc(C[C@](NC(=O)NC2CCCC2)(c2cc(F)cc(C(F)(F)F)c2)c2ccc(Cl)cn2)no1,1.07,34,
O=C(NC1CCCC1)N[C@@](Cc1ccc(F)cc1)(c1cc(F)cc(C(F)(F)F)c1)c1ccc(Cl)cn1,0.087,10,
C=CC[C@](NC(=O)NC1CCCC1)(c1cc(F)cc(C(F)(F)F)c1)c1ccc(Cl)cn1,0.085,7.1,
CC(C)(C)CC(=O)O[C@@](Cc1ccccc1)(c1cccc(C(F)(F)F)c1)c1ccccn1,6.7,26,
O=C(NC(Cc1ccccc1)(c1cccc(C(F)(F)F)c1)c1ccccn1)c1ccccc1 (stereo not given),> 96,,
O=C(NC(Cc1ccccc1)(c1cccc(C(F)(F)F)c1)c1ccccn1)c1cccc(C(F)(F)F)c1 (stereo not given),12,,
O=C(NC(Cc1ccccc1)(c1cccc(C(F)(F)F)c1)c1ccccn1)c1ccc(F)cc1 (stereo not given),8.9,,
CC(C)(C)NC(=O)NC(Cc1ccccc1)(c1cccc(C(F)(F)F)c1)c1ccccn1 (stereo not given),3.8,83,
O=C(NC(Cc1ccccc1)(c1cccc(C(F)(F)F)c1)c1ccccn1)c1ccc(F)c(C(F)(F)F)c1 (stereo not given),2.9,15,"remaining at 10 min, 3 µM [1]: 68%"
O=C(NC1CCCC1)NC(Cc1ccccc1)(c1cccc(C(F)(F)F)c1)c1ccccn1 (stereo not given),0.7,25,"remaining at 10 min, 3 µM [1]: 2%"
N#Cc1ccc([C@@](Cc2ccccc2)(NC(=O)NC2CCCC2)c2cc(F)cc(C(F)(F)F)c2)nc1,0.036,12,
O=C(NC1CCCC1)N[C@@](Cc1ccccc1)(c1cc(F)cc(C(F)(F)F)c1)c1ccc(F)cn1,0.026,7.6,
O=C(N[C@@](Cc1ccccc1)(c1cc(F)cc(OC(F)(F)C(F)F)c1)c1ccc(Cl)cn1)c1ccc(F)c(C(F)(F)F)c1,0.036,3.6,"half-life [10]: 14 h; Activity (Rattus norvegicus [11]): Non-toxic; Cmax [12]: 25 µM; Activity (Rattus norvegicus [13]): Non-toxic; Activity (Syrian golden hamster): 40%; concentration at 2 h [14]: 21 µM; remaining at 10 min, 3 µM [1]: 100%; Drug metabolism [2]: 0.0025 nmol/min/mg; AUC(0-t) at 8 h [3]: 93 µM·h; IC50 (Mus musculus [4]): 9 µM; activity in vivo at 30 mg/kg (Mus musculus [5]): 55%; CETP activity in vivo at 30 mg/kg (Mus musculus [6]): 40%; CETP activity in vivo at 30 mg/kg (Mus musculus [7]): 48%"
O=C(NC1CCCC1)NC(Cc1ccccc1)(c1cccc(OC(F)(F)F)c1)c1ccc(Cl)cn1 (racemic),0.031,2.7,
O=C(NC1CCCC1)NC(Cc1ccccc1)(c1cccc(OC(F)(F)C(F)F)c1)c1ccc(Cl)cn1 (racemic),0.025,0.84,
CC(C)(C)CC(=O)OC(Cc1ccccc1)(c1cccc(C(F)(F)F)c1)c1ccccn1 (racemic),6.9,56,
CC(C)(C)CC(=O)OC(Cc1ccccc1)(c1cccc(C(F)(F)F)c1)c1ccc(Cl)cn1 (racemic),1.3,9.4,
O=C(NC1CCCC1)NC(Cc1ccccc1)(c1cccc(C(F)(F)F)c1)c1ccc(Cl)cn1 (racemic),0.31,16,
O=C(NC1CCCC1)NC(Cc1ccccc1)(c1ccc(Cl)nc1)c1cc(F)cc(C(F)(F)F)c1 (racemic),0.031,12,
CCOC(=O)N1c2ccc(C(F)(F)F)cc2[C@@H](N(Cc2cc(C(F)(F)F)cc(C(F)(F)F)c2)C(=O)OC)C[C@H]1CC [TORCETRAPIB],,,AUC(0-t) at 8 h [3]: 65 µM·h; IC50 (Mus musculus [4]): 0.16 µM; activity in vivo at 30 mg/kg (Mus musculus [5]): 31%; CETP activity in vivo at 30 mg/kg (Mus musculus [6]): 25%; CETP activity in vivo at 30 mg/kg (Mus musculus [7]): 31%
